The nature of data set [1]: Half life in Sprague-Dawley rat at 5 mg/kg, ip. The data set is classed as ADME, organism-based. Set-up: dose 5 mg/kg, route intraperitoneal. As to conditions: in vivo.
A short description of data set [2]: Half life in Sprague-Dawley rat at 1 mg/kg, ip. The arrangement: dose 1 mg/kg, route intraperitoneal. Format: ADME, organism-based. As to conditions: in vivo.
A short description of data set [3]: Stability in human liver microsomes assessed as remaining compound level at 1 uM incubated for 5 mins in presence of NADPH measured after 30 mins by LC/MS/MS method. The data set is classed as ADME. As to conditions: read-out: Stability. The method in brief: (§1)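 Percent parent compound remaining after 30 min incubation with liver microsomes; n = 3.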
Data set [4] relates to Plasmodium falciparum. As to the kind of experiment: Antimalarial activity against tightly synchronized Plasmodium falciparum K1 assessed as parasite stage accumulation index at schizonts stages at 10 uM treated at 6 to 30 hrs post-invasion by automated image mining based cytological profiling assay. The data set is classed as functional, organism-based.
Data set [5] relates to Plasmodium chabaudi. As to the kind of experiment: Antimalarial activity against Plasmodium chabaudi infected in BALB/c mouse assessed as reduction in accumulation of ring-stage parasites level at 3 to 30 mg/kg, ip treated on day 1 to day 3 post-infection measured on day 4 post-infection by Giemsa staining based light microscopy. Format: functional, organism-based. An outline of the steps: (§2)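 Groups of five BALB/c mice infected i.p. with 2 × 10^7 P. chabaudi-parasitized erythrocytes. Day 1 pre-treatment parasitaemia read from tail-blood thin smears, then i.p. dosing at 0.03, 0.3, 3, 10 or 30 mg/kg, repeated for two more days. Day 4 parasitaemia scored by light microscopy of Giemsa-stained thin smears; dose-response evaluated by probit analysis.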

Data set [6] can be described thus: Tmax in Sprague-Dawley rat at 5 mg/kg, ip. Format: ADME, organism-based. The arrangement: dose 5 mg/kg, route intraperitoneal. As to conditions: in vivo.
Data set [7] has as its system Plasmodium falciparum. As to the kind of experiment: Antimalarial activity against Plasmodium falciparum W2 by automated image mining based cytological profiling assay. Format: functional, organism-based. The method in brief:
(§3)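 Parasite cultures in 384-well format, read by automated imaging. Infected erythrocytes detected by DAPI nuclear staining against WGA-AlexaFluor 488 host-cell stain, and viability by Mitotracker Red CMXRos. Total culture parasitaemia quantified. EC50 given as mean±SD of two independent experiments, each in duplicate.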

Data set [8] in a line: Cmax in Sprague-Dawley rat at 1 mg/kg, ip. Format: ADME, organism-based. The arrangement: dose 1 mg/kg, route intraperitoneal. As to conditions: in vivo.
The nature of data set [9]: Tmax in Sprague-Dawley rat at 1 mg/kg, ip. The data set is classed as ADME, organism-based. To be noted: in vivo. The arrangement: dose 1 mg/kg, route intraperitoneal.
Data set [10] can be described thus: AUC in Sprague-Dawley rat at 5 mg/kg, ip. Format: ADME, organism-based. The arrangement: dose 5 mg/kg, route intraperitoneal. To be noted: plasma.
The subject of data set [11] is Plasmodium falciparum. Briefly: Antimalarial activity against tightly synchronized Plasmodium falciparum K1 assessed as parasite stage accumulation index at late ring stages at 10 uM treated at 6 to 30 hrs post-invasion by automated image mining based cytological profiling assay. Format: functional, organism-based.
Data set [12] relates to Plasmodium chabaudi. As to the kind of experiment: Antimalarial activity against Plasmodium chabaudi infected in BALB/c mouse assessed as reduction in parasitaemia level treated intraperitoneally on day 1 to day 3 post-infection measured on day 4 post-infection by Giemsa staining based light microscopy. As to conditions: for ED50: ip. Format: functional. An outline of the steps: as §2

Data set [13] can be described thus: AUC in Sprague-Dawley rat at 1 mg/kg, ip. Format: ADME, organism-based. As to conditions: plasma. The arrangement: dose 1 mg/kg, route intraperitoneal.
Data set [14] is described as follows: Selectivity index, ratio of CC50 for human HepG2 cells to EC50 for Plasmodium falciparum. As to conditions: read-out: Ratio CC50/EC50. Format: toxicity, cell-based. The method in brief: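 Ratio of HepG2 CC50 (resazurin assay) to the highest EC50 among P. falciparum K1, HB3 and W2. Parasite EC50 values are means of two independent experiments, each run in duplicate.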

The nature of data set [15]: Stability in mouse liver microsomes assessed as remaining compound level at 1 uM incubated for 5 mins in presence of NADPH measured after 30 mins by LC/MS/MS method. The data set is classed as ADME. As to conditions: read-out: Stability. The method in brief: as §1
For orientation: Liver microsomes are vesicles of endoplasmic reticulum, rich in cytochrome P450 enzymes.

Data set [16] is described as follows: Cmax in Sprague-Dawley rat at 5 mg/kg, ip. As to conditions: in vivo. Set-up: dose 5 mg/kg, route intraperitoneal. The data set is classed as ADME, organism-based.
The test system of data set [17] is Plasmodium falciparum. As to the kind of experiment: Antimalarial activity against Plasmodium falciparum K1 by automated image mining based cytological profiling assay. Format: functional, organism-based. An outline of the steps:
as §3

The subject of data set [18] is Plasmodium chabaudi. Briefly: Antimalarial activity against Plasmodium chabaudi infected in BALB/c mouse assessed as reduction in blood parasitaemia level at 3 to 30 mg/kg, ip treated on day 1 to day 3 post-infection measured on day 4 post-infection by Giemsa staining based light microscopy. Format: functional, organism-based. The method in brief: as §2
Data set [19] relates to Plasmodium falciparum. Briefly: Antimalarial activity against Plasmodium falciparum HB3 by automated image mining based cytological profiling assay. The data set is classed as functional. The method in brief:
as §3

For data set [20], the system named is Plasmodium falciparum. Briefly: Antimalarial activity against tightly synchronized Plasmodium falciparum K1 assessed as parasite stage accumulation index at early ring stages at 10 uM treated at 6 to 30 hrs post-invasion by automated image mining based cytological profiling assay. The data set is classed as functional, organism-based.
The subject of data set [21] is Plasmodium falciparum. Briefly: Antimalarial activity against tightly synchronized Plasmodium falciparum K1 assessed as parasite stage accumulation index at trophozoites stages at 10 uM treated at 6 to 30 hrs post-invasion by automated image mining based cytological profiling assay. The data set is classed as functional, organism-based.

Each structure is given as a SMILES string. Calls of active or inactive are those of the source. Some results are limits rather than exact numbers.

Usually half-life stands for the time needed for the level to fall by half in the phase considered. Read a low half-life as fast loss. For orientation: Tmax means the time at which the peak concentration occurs. The EC50 is the concentration that produces a half-maximal response. Lower therefore signals higher potency in that assay. By Cmax is commonly meant the maximum level reached in the sampled fluid or tissue. By AUC is commonly meant concentration integrated over time. Low values mean low exposure, high ones high exposure. For orientation: ED50 means the dose at which the effect has come halfway, by size or by number of responders. On to `COc1ccc(CO[C@@H]([C@H](COC(c2ccccc2)(c2ccccc2)c2ccccc2)N=[N+]=[N-])[C@H](OCc2ccc(OC)cc2)c2cnc(N(C)C)nc2)cc1`, for which the half-life in data set [1] was 347 min; in data set [2], 382 min. Further, the remaining at 30 min, 1 µM in [3] was found to be 89%. Besides, the result in [4], in data set [11], in data set [20] and in [21] was Active. In addition, the inhibition result in data set [5] and in data set [18] was “Active” each time. Besides, the Tmax in data set [6] was 4 h; in data set [9], 3.4 h. Besides, the half-maximal effective concentration (EC50) in [7] turned out to be 80 nM; in [17] it was 92 nM; in [19], 80 nM. The Cmax in data set [8] was 1030 ng/mL; in data set [16], 3070 ng/mL. Besides, the figures for the AUC in data set [10] and in data set [13] were 26600 ng·h/mL and 8200 ng·h/mL, respectively. The inhibition entry in [12] is “Dose dependent effect”. In addition, in [12], the median effective dose (ED50) was 0.12 mg/kg. Also, the selectivity ratio in data set [14] is above 1000. The remaining at 0.5 h, 1 µM in [15] came to 81.6%.
With `COc1ccc(CO[C@H]([C@H](OCc2ccc(OC)cc2)c2cnc(N(C)C)nc2)[C@@H](COC(c2ccccc2)(c2ccccc2)c2ccccc2)OS(C)(=O)=O)cc1`, the half-life in data set [1] was 636 min; in [2] it was 618 min. Further, the remaining at 30 min, 1 µM in [3] came to 88.1%. Also, the result in data set [4], in data set [11], in [20] and in [21] was Active. The inhibition entry in data set [5] and in data set [18] was “Active” throughout. Besides, the Tmax in data set [6] and in data set [9] was 1 h in each case. Moreover, the EC50 is 104 nM in data set [7], 116 nM in [17] and 104 nM in data set [19]. The Cmax was 1800 ng/mL in data set [8] and 12900 ng/mL in data set [16]. Also, the results for the AUC in [10] and in data set [13] were 41300 ng·h/mL and 9790 ng·h/mL, respectively. Besides, the inhibition result in data set [12] is “Dose dependent effect”. Further, the ED50 in data set [12] is 0.32 mg/kg. In addition, the selectivity ratio in data set [14] was above 680. For the same compound, in [15], the remaining at 0.5 h, 1 µM was determined as 88.6%.
